Data taken from ChEMBL document CHEMBL3612019, “Revisiting 1,3,4-Oxadiazol-2-ones: Utilization in the Development of ABHD6 Inhibitors” (Bioorg Med Chem, 2015).
Activity calls are given as the source filed them. The calls are words filed in the database; no cut-off is given here.

Legend:
[1] = biological target: T1, Fatty-acid amide hydrolase 1 (Homo sapiens) (UniProt O00519); assay: Inhibition of human FAAH expressed in COS7 cell membranes at 10 uM pre-incubated for 10 mins before [3H]-AEA substrate addition by liquid scintillation counting; details: COS-7
T1 sequence (whole entry): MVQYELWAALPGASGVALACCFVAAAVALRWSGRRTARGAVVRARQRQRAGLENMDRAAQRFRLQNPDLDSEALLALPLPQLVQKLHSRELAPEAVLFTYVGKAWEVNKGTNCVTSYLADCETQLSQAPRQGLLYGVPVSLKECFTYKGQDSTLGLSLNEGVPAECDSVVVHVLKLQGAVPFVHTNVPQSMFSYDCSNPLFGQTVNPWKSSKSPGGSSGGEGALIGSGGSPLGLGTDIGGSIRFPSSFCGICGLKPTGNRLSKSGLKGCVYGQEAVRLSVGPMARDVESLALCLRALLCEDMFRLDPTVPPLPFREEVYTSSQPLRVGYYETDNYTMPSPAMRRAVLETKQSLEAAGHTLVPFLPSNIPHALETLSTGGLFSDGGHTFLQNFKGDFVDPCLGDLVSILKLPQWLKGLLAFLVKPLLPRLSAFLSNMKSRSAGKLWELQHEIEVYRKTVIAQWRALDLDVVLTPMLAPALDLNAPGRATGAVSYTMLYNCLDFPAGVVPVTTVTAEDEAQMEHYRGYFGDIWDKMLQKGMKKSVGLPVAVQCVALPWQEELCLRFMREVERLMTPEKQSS

[2] = biological target: T2, Lysophosphatidylserine lipase ABHD12 (Homo sapiens) (UniProt Q8N2K0); assay: Inhibition of human ABHD12 expressed in HEK293 cells assessed as remaining enzyme activity at 1 uM pre-incubated for 10 mins before 2-AG substrate addition by HPLC method; format: cell-based
T2 sequence (whole entry): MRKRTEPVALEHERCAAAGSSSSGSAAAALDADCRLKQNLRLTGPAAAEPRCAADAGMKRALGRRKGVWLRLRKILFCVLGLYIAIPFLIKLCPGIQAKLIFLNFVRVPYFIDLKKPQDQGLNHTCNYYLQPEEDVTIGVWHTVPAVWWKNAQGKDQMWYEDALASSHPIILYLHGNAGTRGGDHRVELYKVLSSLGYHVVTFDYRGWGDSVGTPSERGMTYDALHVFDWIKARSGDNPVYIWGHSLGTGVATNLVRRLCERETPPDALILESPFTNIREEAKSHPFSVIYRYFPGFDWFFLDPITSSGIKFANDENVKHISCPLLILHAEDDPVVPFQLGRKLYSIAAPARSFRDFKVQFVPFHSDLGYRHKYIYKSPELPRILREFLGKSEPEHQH

[3] = biological target: T3, Monoglyceride lipase (Homo sapiens) (UniProt Q99685); assay: Inhibition of human MAGL expressed in HEK293 cells at 10 uM pre-incubated for 10 mins before 2-AG substrate addition by HPLC method; format: cell-based
T3 sequence (whole entry): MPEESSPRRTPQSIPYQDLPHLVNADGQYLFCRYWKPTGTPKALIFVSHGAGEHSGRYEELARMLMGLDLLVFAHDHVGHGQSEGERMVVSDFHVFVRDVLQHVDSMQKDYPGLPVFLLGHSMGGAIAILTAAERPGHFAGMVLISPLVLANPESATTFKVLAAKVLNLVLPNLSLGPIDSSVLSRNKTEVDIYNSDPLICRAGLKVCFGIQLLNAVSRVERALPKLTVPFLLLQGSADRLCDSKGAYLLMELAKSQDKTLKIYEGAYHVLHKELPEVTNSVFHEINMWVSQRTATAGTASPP
Procedure, shortened: (§1)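 Lysates of hMAGL-overexpressing HEK293 cells in 50 mM Tris–HCl pH 7.4 with 1 mM EDTA. After a 10 min preincubation with inhibitor or DMSO, 2-AG was added (final 50 µM) and incubated 10 min at 37 °C. The reaction was stopped and samples centrifuged. Arachidonic acid formation and 2-AG depletion were measured by HPLC. Replicates as for the FAAH assay.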

[4] = biological target: T4, Monoacylglycerol lipase ABHD6 (Homo sapiens) (UniProt Q9BV23); assay: Inhibition of human ABHD6 expressed in HEK293 cells assessed as remaining enzyme activity by measuring reduction in glycerol production from 1-AG hydrolysis at 1 uM pre-incubated for 30 mins before 1-AG substrate addition and measured 90 mins post substrate addition by fluorescence method; format: cell-based
T4 sequence (whole entry): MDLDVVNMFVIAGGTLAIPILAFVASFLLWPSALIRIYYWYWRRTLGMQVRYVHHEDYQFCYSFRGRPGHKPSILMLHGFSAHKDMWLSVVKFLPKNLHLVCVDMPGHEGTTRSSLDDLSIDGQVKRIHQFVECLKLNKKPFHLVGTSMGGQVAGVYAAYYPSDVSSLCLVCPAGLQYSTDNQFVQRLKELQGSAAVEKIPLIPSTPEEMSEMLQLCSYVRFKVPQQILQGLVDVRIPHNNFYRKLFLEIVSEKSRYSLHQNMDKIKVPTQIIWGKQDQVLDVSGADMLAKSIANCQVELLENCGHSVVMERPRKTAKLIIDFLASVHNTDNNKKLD
Procedure, shortened: (§2)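 hABHD6-HEK293 lysates pretreated 30 min with DMSO or inhibitor, then given 1-AG (12.5 µM final). Glycerol release was followed kinetically by fluorescence (emission 590 nm). Blanks without lysate were subtracted. IC50 was taken at the 90 min time point by nonlinear fitting of dose–response curves.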

[5] = biological target: T5, Monoacylglycerol lipase ABHD6 (Homo sapiens, UniProt Q9BV23); assay: Inhibition of human ABHD6 expressed in HEK293 cells at 1 uM pre-incubated for 10 mins before 2-AG substrate addition followed by rapid 40 fold compound dilution measured after 60 mins by HPLC method; format: cell-based
T5 sequence (Q9BV23 whole entry): T4 sequence (whole entry)

[6] = biological target: T5, Monoacylglycerol lipase ABHD6; assay: Inhibition of human ABHD6 expressed in HEK293 cells at 1 uM pre-incubated for 10 mins before 2-AG substrate addition followed by rapid 40 fold compound dilution measured after 30 mins by HPLC method; format: cell-based
[7] = biological target: T5, Monoacylglycerol lipase ABHD6; assay: Inhibition of human ABHD6 expressed in HEK293 cells at 1 uM pre-incubated for 10 mins before 2-AG substrate addition followed by rapid 40 fold compound dilution measured after 90 mins by HPLC method; format: cell-based
[8] = biological target: T5, Monoacylglycerol lipase ABHD6; assay: Inhibition of human ABHD6 expressed in HEK293 cells at 1 uM pre-incubated for 10 mins before 2-AG substrate addition followed by rapid 40 fold compound dilution measured after 10 mins by HPLC method; format: cell-based
[9] = biological target: T5, Monoacylglycerol lipase ABHD6; assay: Inhibition of human ABHD6 expressed in HEK293 cells assessed as reduction in glycerol production from 1-AG hydrolysis pre-incubated for 30 mins before 1-AG substrate addition and measured 90 mins post substrate addition by fluorescence method; format: cell-based; procedure, shortened: as §2
[10] = biological target: T6, Fatty-acid amide hydrolase 1 (Homo sapiens, UniProt O00519); assay: Inhibition of human FAAH expressed in COS7 cell membranes pre-incubated for 10 mins before [3H]-AEA substrate addition by liquid scintillation counting; set-up: species or system COS-7
T6 sequence (O00519 whole entry): T1 sequence (whole entry)

[11] = biological target: T7, Monoglyceride lipase (Homo sapiens, UniProt Q99685); assay: Inhibition of human MAGL expressed in HEK293 cells pre-incubated for 10 mins before 2-AG substrate addition by HPLC method; format: cell-based; procedure, shortened: as §1
T7 sequence (Q99685 whole entry): T3 sequence (whole entry)

[12] = biological target: Cannabinoid receptor 1 (Rattus norvegicus) (UniProt P20272); details: Cerebellum, Membrane, 1 uM
Chain of Cannabinoid receptor 1 (Rattus norvegicus) (P20272 whole entry): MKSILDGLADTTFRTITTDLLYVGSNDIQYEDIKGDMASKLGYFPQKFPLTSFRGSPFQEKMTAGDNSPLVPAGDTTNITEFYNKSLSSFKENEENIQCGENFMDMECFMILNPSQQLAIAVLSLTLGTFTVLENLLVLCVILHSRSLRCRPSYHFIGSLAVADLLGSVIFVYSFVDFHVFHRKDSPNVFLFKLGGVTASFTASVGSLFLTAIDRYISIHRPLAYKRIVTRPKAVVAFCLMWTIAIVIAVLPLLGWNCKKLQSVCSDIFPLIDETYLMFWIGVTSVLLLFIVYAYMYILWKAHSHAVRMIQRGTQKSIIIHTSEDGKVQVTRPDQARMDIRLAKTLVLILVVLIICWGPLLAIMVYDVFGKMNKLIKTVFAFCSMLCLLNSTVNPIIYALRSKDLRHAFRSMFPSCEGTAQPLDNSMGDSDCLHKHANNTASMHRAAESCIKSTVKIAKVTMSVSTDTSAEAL

inhibition [1]	inhibition [2]	inhibition [3]	Activity [4] [%]	inhibition [4]	SMILES	also measured
inactive	inactive	23%	63		COc1nn(Cc2cccc(C#N)c2)c(=O)o1	
36%	inactive	43%	57		COc1nn(Cc2ccccc2[N+](=O)[O-])c(=O)o1	
7%	inactive	32%	65		COc1nn(Cc2cccc([N+](=O)[O-])c2)c(=O)o1	
inactive	inactive	12%		inactive	COc1nn(Cc2cccc(NC(C)=O)c2)c(=O)o1	
34%	inactive	23%		inactive	COc1nn(Cc2ccc(N)cc2)c(=O)o1	
inactive	inactive	6%	70		COc1cccc(Cn2nc(OC)oc2=O)c1	
37%	inactive	43%	52		COc1nn(Cc2cccc(Cl)c2)c(=O)o1	
20%	inactive	7%			COC(=O)c1cccc(Cn2nc(OC)oc2=O)c1	IC50 [9]: 450 nM
12%	inactive	48%			COc1nn(Cc2cccc(C(F)(F)F)c2)c(=O)o1	IC50 [9]: 870 nM
				inactive	COc1nn(Cc2cccc(-c3ccccc3)c2)c(=O)o1	
18%	inactive	36%		inactive	COc1nn(Cc2ccc([N+](=O)[O-])cc2)c(=O)o1	
inactive		inactive	61		COc1nn(Cc2ccccc2)c(=O)o1	
38%	inactive				O=c1oc(Oc2ccccc2)nn1Cc1cccc([N+](=O)[O-])c1	IC50 [9]: 130 nM; IC50 ([11]; read-out: IC50): 3310 nM; IC50 ([11]; read-out: pIC50 (converted)): 3240 nM

Second part, the molecule before the results:

SMILES	inhibition [1]	inhibition [2]	inhibition [3]	Activity [4] [%]	inhibition [4]	also measured
CCOc1nn(Cc2cccc(N)c2)c(=O)o1	10%	inactive	15%		inactive	
COc1nn(Cc2ccc(CC(C)C)cc2)c(=O)o1					inactive	
CN(C(=O)Oc1nsnc1N1CCOCC1)C1CCCCCCC1	18%		inactive			IC50 [5]: 87.1 nM; IC50 [6]: 87.1 nM; IC50 [7]: 93.3 nM; IC50 [8]: 91.2 nM; pIC50 ([9]; hek293): 7.36
COc1nn(Cc2ccccc2NC(C)=O)c(=O)o1	11%	inactive	3%		inactive	
COc1nn(Cc2ccccc2Oc2ccccc2)c(=O)o1			inactive	60		
COc1nn(Cc2ccc(NC(=O)c3ccccc3)cc2)c(=O)o1		inactive		88		IC50 ([10]; read-out: IC50): 620 nM; IC50 ([10]; read-out: pIC50 (converted)): 617 nM; IC50 ([11]; read-out: IC50): 560 nM
COc1nn(Cc2ccccc2NC(=O)c2ccccc2)c(=O)o1	inactive	inactive	inactive		inactive	
Cc1c(C(=O)NN2CCCCC2)nn(-c2ccc(Cl)cc2Cl)c1-c1ccc(I)cc1						inhibition [12]: 38%
COC(=O)c1ccc(Cn2nc(OC)oc2=O)cc1		inactive	15%		inactive	IC50 ([10]; read-out: IC50): 6760 nM; IC50 ([10]; read-out: pIC50 (converted)): 6760 nM
COc1nn(Cc2ccccc2N)c(=O)o1	8%	inactive	4%		inactive	
COc1nn(Cc2cccc(NC(=O)c3ccccc3)c2)c(=O)o1	inactive	inactive	48%	79		
COc1nn(Cc2cccc3ccccc23)c(=O)o1	35%	inactive	11%	64		
COc1nn(Cc2ccc3ccccc3c2)c(=O)o1		inactive	inactive		inactive	IC50 ([10]; read-out: IC50): 3980 nM; IC50 ([10]; read-out: pIC50 (converted)): 3980 nM
COc1nn(Cc2ccc(Oc3ccccc3)cc2)c(=O)o1				77		pIC50 ([11]; hek293): 6.4
COc1nn(Cc2ccc(OCc3ccccc3)cc2)c(=O)o1		inactive			inactive	IC50 ([10]; read-out: IC50): 410 nM; IC50 ([10]; read-out: pIC50 (converted)): 407 nM; IC50 ([11]; read-out: IC50): 520 nM
O=C(N1CCC(=C2c3ccc(Cl)cc3CCc3cccnc32)CC1)n1cncn1						IC50 ([10]; cos-7, read-out: IC50): 7240 nM; IC50 ([9]; hek293): 1780 nM; IC50 ([11]; hek293, read-out: IC50): 46 nM
COc1nn(Cc2ccc(C#N)cc2)c(=O)o1	inactive	inactive	25%		inactive	
COc1nn(Cc2ccc(-c3ccccc3)cc2)c(=O)o1					inactive	
COc1nn(Cc2ccccc2-c2ccccc2)c(=O)o1	23%	inactive	8%		inactive	
COc1nn(Cc2cccc(OCc3ccccc3)c2)c(=O)o1		inactive		53		IC50 ([10]; read-out: IC50): 1510 nM; IC50 ([10]; read-out: pIC50 (converted)): 1510 nM; IC50 ([11]; read-out: IC50): 3230 nM
COc1nn(Cc2ccc(NC(C)=O)cc2)c(=O)o1	37%	inactive	16%		inactive	
COc1nn(Cc2cccc(Oc3ccccc3)c2)c(=O)o1				70		
COc1nn([C@@H](C)c2ccc(CC(C)C)cc2)c(=O)o1					inactive	
